The source made the active and inactive calls. No cut-off for these calls is given here.
Columns and labels:
[1] = tested on: PC-3; test: Cytotoxicity against human PC3 cells after 48 hrs by SRB assay; assay type: functional, cell-based; settings: PC-3, 48 h
[2] = tested on: PC-3; test: Cytotoxicity against human PC3 cells at 30 uM after 48 hrs by SRB assay; assay type: functional; settings: PC-3, 48 h, read-out: GI
[3] = tested on: HCT-15; test: Cytotoxicity against human HCT15 cells after 48 hrs by SRB assay; assay type: functional, cell-based; settings: HCT-15, 48 h
[4] = tested on: DU-145; test: Cytotoxicity against human DU145 cells at 30 uM after 48 hrs by SRB assay; assay type: functional; settings: DU-145, 48 h, read-out: GI
[5] = tested on: HEp-2; test: Cytotoxicity against human Hep2 cells at 50 uM after 48 hrs by SRB assay; assay type: functional; settings: HEp-2, 48 h, read-out: GI
[6] = tested on: MCF7; test: Cytotoxicity against human MCF7 cells after 48 hrs by SRB assay; assay type: functional, cell-based; settings: MCF7, 48 h
[7] = tested on: MCF7; test: Cytotoxicity against human MCF7 cells at 50 uM after 48 hrs by SRB assay; assay type: functional; settings: MCF7, 48 h, read-out: GI
[8] = tested on: HL-60; test: Induction of apoptosis in human HL60 cells assessed as change in mitochondrial membrane potential after 24 hrs using rhodamine-123 staining by fluorescence based confocal microscopy analysis; assay type: functional, cell-based
Procedure, shortened: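 HL-60 cells (6 × 10⁴/mL/well) were treated for 24 h. Rhodamine-123 (1 µM) was added in serum-free medium 30 min before the end, in the dark. Cells were then washed and resuspended in PBS. Fluorescence loss was viewed by confocal microscopy with 488 nm laser excitation. Each experiment was done twice.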

[9] = tested on: HEp-2; test: Cytotoxicity against human Hep2 cells at 30 uM after 48 hrs by SRB assay; assay type: functional; settings: HEp-2, 48 h, read-out: GI
[10] = tested on: HL-60; test: Cytotoxicity against human HL60 cells after 48 hrs by SRB assay; assay type: functional, cell-based; settings: HL-60, 48 h
[11] = tested on: THP-1; test: Inhibition of cell migration in human THP1 cells at 1 to 30 uM after 24 hrs by wound-healing assay; assay type: functional, cell-based
Procedure, shortened: (§1)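 THP-1 monolayers (3×10⁵ cells/mL/well) were scratched with a pipette tip and washed three times with PBS. Test samples were added for 24 h, then fresh medium was added until the control wound healed. Wounds were imaged with a 10× objective at 0 h and 24 h. Migration was quantified as the distance between wound edges.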

[12] = tested on: A549; test: Cytotoxicity against human A549 cells after 48 hrs by SRB assay; assay type: functional, cell-based; settings: A549, 48 h
[13] = tested on: DU-145; test: Cytotoxicity against human DU145 cells after 48 hrs by SRB assay; assay type: functional, cell-based; settings: DU-145, 48 h
[14] = tested on: PC-3; test: Cytotoxicity against human PC3 cells at 50 uM after 48 hrs by SRB assay; assay type: functional; settings: PC-3, 48 h, read-out: GI
[15] = tested on: HL-60; test: Induction of apoptosis in human HL60 cells assessed as DNA ladder formation at 20 to 30 uM after 24 hrs by DNA agarose gel electrophoresis; assay type: functional, cell-based
Procedure, shortened: (§2)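 DNA fragmentation assay in HL-60 cells (2 × 10⁶ cells/well) or CV-1 cells, treated for 24 h. Cells were lysed in Tris–HCl pH 8.0/NaCl/EDTA/Triton X-100 with proteinase K (200 µg/mL) at 50 °C for 1 h, then DNase-free RNase for 90 min. DNA was phenol:chloroform extracted and ethanol precipitated. Gels were 1% agarose in TAE at 80 V for 1.5 h. Camptothecin (5 µM, 6 h) served as positive control in HL-60.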

[16] = tested on: SF-295; test: Cytotoxicity against human SF295 cells at 30 uM after 48 hrs by SRB assay; assay type: functional; settings: SF-295, 48 h, read-out: GI
[17] = tested on: A549; test: Cytotoxicity against human A549 cells at 50 uM after 48 hrs by SRB assay; assay type: functional; settings: A549, 48 h, read-out: GI
[18] = tested on: MCF7; test: Cytotoxicity against human MCF7 cells at 10 uM after 48 hrs by SRB assay; assay type: functional; settings: MCF7, 48 h, read-out: GI
[19] = tested on: HEp-2; test: Cytotoxicity against human Hep2 cells after 48 hrs by SRB assay; assay type: functional, cell-based; settings: HEp-2, 48 h
[20] = tested on: SF-295; test: Cytotoxicity against human SF295 cells at 10 uM after 48 hrs by SRB assay; assay type: functional; settings: SF-295, 48 h, read-out: GI
[21] = tested on: HEp-2; test: Cytotoxicity against human Hep2 cells at 10 uM after 48 hrs by SRB assay; assay type: functional; settings: HEp-2, 48 h, read-out: GI
[22] = tested on: THP-1; test: Inhibition of colony formation in human THP1 cells using crystal violet staining after 24 hrs by clonogenic assay; assay type: functional, cell-based
Procedure, shortened: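 THP-1 cells from log-phase culture were plated at clonogenic dilution. After 24 h they were treated for 24 h, then incubated for at least six potential divisions (colonies >50 cells). Colonies were fixed and stained with 6% glutaraldehyde plus 0.5% crystal violet for 30 min, washed with water and air-dried.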

[23] = tested on: HL-60; test: Cytotoxicity against human HL60 cells at 30 uM after 48 hrs by SRB assay; assay type: functional; settings: HL-60, 48 h, read-out: GI
[24] = tested on: THP-1; test: Inhibition of cell invasion in human THP1 cells at 1 to 30 uM after 24 hrs by wound-healing assay; assay type: functional, cell-based; procedure, shortened: as §1
[25] = tested on: HCT-15; test: Cytotoxicity against human HCT15 cells at 50 uM after 48 hrs by SRB assay; assay type: functional; settings: HCT-15, 48 h, read-out: GI
[26] = tested on: A549; test: Cytotoxicity against human A549 cells at 30 uM after 48 hrs by SRB assay; assay type: functional; settings: A549, 48 h, read-out: GI
[27] = tested on: HL-60; test: Cytotoxicity against human HL60 cells at 50 uM after 48 hrs by SRB assay; assay type: functional; settings: HL-60, 48 h, read-out: GI
[28] = tested on: DU-145; test: Cytotoxicity against human DU145 cells at 10 uM after 48 hrs by SRB assay; assay type: functional; settings: DU-145, 48 h, read-out: GI
[29] = tested on: THP-1; test: Cytotoxicity against human THP1 cells at 50 uM after 48 hrs by SRB assay; assay type: functional; settings: THP-1, 48 h, read-out: GI
[30] = tested on: HCT-15; test: Cytotoxicity against human HCT15 cells at 10 uM after 48 hrs by SRB assay; assay type: functional; settings: HCT-15, 48 h, read-out: GI
[31] = tested on: HL-60; test: Cytotoxicity against human HL60 cells at 10 uM after 48 hrs by SRB assay; assay type: functional; settings: HL-60, 48 h, read-out: GI
[32] = tested on: THP-1; test: Cytotoxicity against human THP1 cells at 30 uM after 48 hrs by SRB assay; assay type: functional; settings: THP-1, 48 h, read-out: GI
[33] = tested on: PC-3; test: Cytotoxicity against human PC3 cells at 10 uM after 48 hrs by SRB assay; assay type: functional; settings: PC-3, 48 h, read-out: GI
[34] = tested on: HL-60; test: Induction of apoptosis in human HL60 cells assessed as DNA ladder formation after 24 hrs by DNA agarose gel electrophoresis; assay type: functional; procedure, shortened: as §2
[35] = tested on: A549; test: Cytotoxicity against human A549 cells at 10 uM after 48 hrs by SRB assay; assay type: functional; settings: A549, 48 h, read-out: GI
[36] = tested on: THP-1; test: Cytotoxicity against human THP1 cells after 48 hrs by SRB assay; assay type: functional, cell-based; settings: THP-1, 48 h
[37] = tested on: SF-295; test: Cytotoxicity against human SF295 cells after 48 hrs by SRB assay; assay type: functional, cell-based; settings: SF-295, 48 h
[38] = tested on: MCF7; test: Cytotoxicity against human MCF7 cells at 30 uM after 48 hrs by SRB assay; assay type: functional; settings: MCF7, 48 h, read-out: GI
[39] = tested on: HCT-15; test: Cytotoxicity against human HCT15 cells at 30 uM after 48 hrs by SRB assay; assay type: functional; settings: HCT-15, 48 h, read-out: GI
[40] = tested on: SF-295; test: Cytotoxicity against human SF295 cells at 50 uM after 48 hrs by SRB assay; assay type: functional; settings: SF-295, 48 h, read-out: GI
[41] = tested on: CV-1; test: Induction of apoptosis in african green monkey CV1 cells assessed as DNA ladder formation at 10 to 60 uM after 24 hrs by DNA agarose gel electrophoresis; assay type: cell-based; settings: chlorocebus aethiops, cv-1, 24 h; procedure, shortened: as §2
[42] = tested on: THP-1; test: Cytotoxicity against human THP1 cells at 10 uM after 48 hrs by SRB assay; assay type: functional; settings: THP-1, 48 h, read-out: GI
[43] = tested on: DU-145; test: Cytotoxicity against human DU145 cells at 50 uM after 48 hrs by SRB assay; assay type: functional; settings: DU-145, 48 h, read-out: GI
[44] = tested on: HL-60; test: Induction of apoptosis in human HL60 cells assessed as DNA ladder formation at 5 uM after 6 hrs by DNA agarose gel electrophoresis; assay type: functional, cell-based
Procedure, shortened: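 HL-60 cells (2 × 10⁶/well/2 mL) were treated at 5 µM for 6 h, then pelleted and washed in PBS. DNA was extracted with phenol:chloroform:isoamyl alcohol and ethanol-precipitated. It was run on 1% agarose in TAE at 80 V for 1.5 h.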

## C=C(C)[C@@H]1CC[C@]2(C(=O)O)CC[C@]3(C)[C@H](CC[C@@H]4[C@@]5(C)CC[C@H](OCc6cn(-c7ccccc7C#N)nn6)C(C)(C)[C@@H]5CC[C@]43C)[C@@H]12
[1]
  IC50: 14 µM
[2]
  inhibition of growth at 30 µM: 71%
[3]
  IC50: 20 µM
[4]
  inhibition of growth at 30 µM: 65%
[5]
  inhibition of growth at 50 µM: 68%
[6]
  IC50: 4.8 µM
[7]
  inhibition of growth at 50 µM: 97%
[8]
  Activity: Dose-dependent effect
[9]
  inhibition of growth at 30 µM: 59%
[10]
  IC50: 2.5 µM
[11]
  inhibition: Active
[12]
  IC50: 5 µM
[13]
  IC50: 18 µM
[14]
  inhibition of growth at 50 µM: 86%
[15]
  Activity: Active
[16]
  inhibition of growth at 30 µM: 66%
[17]
  inhibition of growth at 50 µM: 79%
[18]
  inhibition of growth at 10 µM: 60%
[19]
  IC50: 12 µM
[20]
  inhibition of growth at 10 µM: 45%
[21]
  inhibition of growth at 10 µM: 45%
[22]
  inhibition: Dose-dependent effect
[23]
  inhibition of growth at 30 µM: 90%
[24]
  inhibition: Active
[25]
  inhibition of growth at 50 µM: 89%
[26]
  inhibition of growth at 30 µM: 74%
[27]
  inhibition of growth at 50 µM: 98%
[28]
  inhibition of growth at 10 µM: 32%
[29]
  inhibition of growth at 50 µM: 92%
[30]
  inhibition of growth at 10 µM: 40%
[31]
  inhibition of growth at 10 µM: 65%
[32]
  inhibition of growth at 30 µM: 89%
[33]
  inhibition of growth at 10 µM: 34%
[34]
  Activity: Dose-dependent effect
  MED: 20 µM
[35]
  inhibition of growth at 10 µM: 60%
[36]
  IC50: 4.5 µM
[37]
  IC50: 15 µM
[38]
  inhibition of growth at 30 µM: 81%
[39]
  inhibition of growth at 30 µM: 61%
[40]
  inhibition of growth at 50 µM: 71%
[41]
  Activity: Non-toxic
[42]
  inhibition of growth at 10 µM: 50%
[43]
  inhibition of growth at 50 µM: 84%

## CC[C@@]1(O)C(=O)OCc2c1cc1n(c2=O)Cc2cc3ccccc3nc2-1
[44]
  Activity: Active
